Laboratory results taken from ChEMBL document CHEMBL3232842, “Synthesis and pharmacological evaluation of novel limonin derivatives as anti-inflammatory and analgesic agents with high water solubility” (Bioorg Med Chem Lett, 2014).
Activity calls are given as the source filed them. The calls are words filed in the database; no cut-off is given here.

Key:
[1] = Dissociation constant, pKa of the compound; type: physicochemical
[2] = Partition coefficient, log D of the compound at pH 7.4; type: physicochemical; conditions: octanol/water
[3] = Intrinsic aqueous solubility of the compound; type: physicochemical; conditions: read-out: Intrinsic_solubility
Method in brief: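 Determined on a Gemini Profiler by potentiometric titration (Avdeef–Bucher method), which also gave pKa; logD at pH 7.4.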

Mus musculus [4] = experiment: Analgesic activity in mouse assessed as inhibition of acetic acid-induced writhing at 70 mg/kg, ig administered 1 hr before acetic acid challenge measured after 15 mins; type: functional; conditions: po, route intragastric
Method in brief: (§1)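 Mice dosed by gavage with compound suspended in 0.5% CMC-Na; the model group got vehicle only. 1 h later, 0.7% acetic acid in saline was injected i.p. at 0.1 ml/10 g body weight. Writhes were counted 15 min after the stimulus. Results are mean ± SEM, n = 8.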

Mus musculus [5] = experiment: Analgesic activity in mouse assessed as increase in tail-curl latency time at 100 mg/kg, ig measured after 30 to 90 mins by tail-immersion test; type: functional, organism-based; parameters: dose 100 mg/kg
Method in brief: (§2)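 Mice dosed by gavage with 100 mg/kg suspended in 0.5% CMC-Na. Tail-curl latency in the tail-immersion test was recorded before dosing and at 30, 60, 90 and 120 min afterward. Results are given as mean ± SEM (n = 8), with one-way ANOVA against control.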

Mus musculus [6] = experiment: Analgesic activity in mouse assessed as increase in tail-curl latency time at 100 mg/kg, ig measured after 90 mins by tail-immersion test; type: functional, organism-based; parameters: dose 100 mg/kg; method in brief: as §2
Mus musculus [7] = experiment: Antiinflammatory activity in mouse assessed as xylene-induced ear swollen extent at 100 mg/kg, ig administered 90 mins prior to xylene challenge measured after 30 mins (reference value: 132.8 +/-16.3%); type: functional; conditions: route intragastric
Method in brief: (§3)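 Mice were given compound by gavage as a suspension in 0.5% CMC-Na; the vehicle group got 0.5% CMC-Na. 90 min later, 25 µl xylene was applied to both surfaces of the right ear, with the left ear as control. Mice were killed 30 min later. 8 mm punches were taken from both ears and weighed, and swelling was expressed relative to the left ear weight. Results are mean ± SEM, n = 8.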

Mus musculus [8] = experiment: Antiinflammatory activity in mouse assessed as inhibition of xylene-induced ear swelling at 100 mg/kg, ig administered 90 mins prior to xylene challenge measured after 30 mins; type: functional; conditions: po, route intragastric; method in brief: as §3
Mus musculus [9] = experiment: Analgesic activity in mouse assessed as increase in tail-curl latency time at 100 mg/kg, ig measured after 60 mins by tail-immersion test; type: functional, organism-based; parameters: dose 100 mg/kg; method in brief: as §2
[10] = Equilibrium solubility of the compound by classical saturation shake flask method; type: physicochemical
Method in brief: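 Equilibrium solubility measured by the classical saturation shake-flask method.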

Mus musculus [11] = experiment: Analgesic activity in mouse assessed as increase in tail-curl latency time at 100 mg/kg, ig measured after 30 to 120 mins by tail-immersion test; type: functional, organism-based; parameters: dose 100 mg/kg; method in brief: as §2
Mus musculus [12] = experiment: Analgesic activity in mouse assessed as inhibition of acetic acid-induced writhing at 200 mg/kg, ig administered 1 hr before acetic acid challenge measured after 15 mins; type: functional; conditions: po, route intragastric; method in brief: as §1
Mus musculus [13] = species on record: Mus musculus; experiment: animal or person; conditions: Ear, po, read-out: INH

CCN(CC)CCO/N=C1/C[C@H]2C(C)(C)O[C@H]3CC(=O)OC[C@]32[C@H]2CC[C@@]3(C)[C@H](c4ccoc4)OC(=O)[C@H]4O[C@]43[C@]12C.Cl
pKa [1]: 9.17 | logD [2]: 0.26 | solubility [3]: 14500 µg/mL | inhibition in vivo at 70 mg/kg (Mus musculus [4]): 80% | Activity (Mus musculus [5]): Active | Activity (Mus musculus [6]): Active | Ear swelling extent (Mus musculus [7]): 32.6% | inhibition in vivo at 100 mg/kg (Mus musculus [8]): 75.5%

CC1(C)O[C@H]2CC(=O)OC[C@]23[C@H]2CC[C@]4(C)C(=CC(=O)O[C@H]4c4ccoc4)[C@]2(C)/C(=N\OCCN2CCCCC2)C[C@@H]13.Cl
pKa [1]: 8.52 | logD [2]: 0.81 | solubility [3]: 19800 µg/mL | inhibition in vivo at 70 mg/kg (Mus musculus [4]): 44.3% | Activity (Mus musculus [9]): Active | Ear swelling extent (Mus musculus [7]): 99.1% | inhibition in vivo at 100 mg/kg (Mus musculus [8]): 25.4%

CN(C)CCO/N=C1/C[C@H]2C(C)(C)O[C@H]3CC(=O)OC[C@]32[C@H]2CC[C@]3(C)C(=CC(=O)O[C@H]3c3ccoc3)[C@]12C.Cl
pKa [1]: 8.88 | logD [2]: 0.32 | solubility [3]: 28900 µg/mL | inhibition in vivo at 70 mg/kg (Mus musculus [4]): 30% | Activity (Mus musculus [9]): Active | Ear swelling extent (Mus musculus [7]): 100.2% | inhibition in vivo at 100 mg/kg (Mus musculus [8]): 24.6%

CC1(C)O[C@H]2CC(=O)OC[C@]23[C@H]2CC[C@@]4(C)[C@H](c5ccoc5)OC(=O)[C@H]5O[C@]54[C@]2(C)/C(=N\OCCN2CCOCC2)C[C@@H]13.Cl
pKa [1]: 6.11 | logD [2]: 2.45 | solubility [3]: 4500 µg/mL | inhibition in vivo at 70 mg/kg (Mus musculus [4]): 58% | Activity (Mus musculus [5]): Active | Ear swelling extent (Mus musculus [7]): 62.4% | inhibition in vivo at 100 mg/kg (Mus musculus [8]): 53%

CN(C)CCO/N=C1/C[C@H]2C(C)(C)O[C@H]3CC(=O)OC[C@]32[C@H]2CC[C@@]3(C)[C@H](c4ccoc4)OC(=O)[C@H]4O[C@]43[C@]12C.Cl
pKa [1]: 8.78 | logD [2]: 0.59 | solubility [3]: 17800 µg/mL | inhibition in vivo at 70 mg/kg (Mus musculus [4]): 68.6% | Activity (Mus musculus [5]): Active | Ear swelling extent (Mus musculus [7]): 72.4% | inhibition in vivo at 100 mg/kg (Mus musculus [8]): 45.5%

CN(C)CCCO/N=C1/C[C@H]2C(C)(C)O[C@H]3CC(=O)OC[C@]32[C@H]2CC[C@]3(C)C(=CC(=O)O[C@H]3c3ccoc3)[C@]12C.Cl
pKa [1]: 9.39 | logD [2]: 0.19 | solubility [3]: 9400 µg/mL | inhibition in vivo at 70 mg/kg (Mus musculus [4]): 60.7% | Activity (Mus musculus [9]): Active | Ear swelling extent (Mus musculus [7]): 97.8% | inhibition in vivo at 100 mg/kg (Mus musculus [8]): 26.4%

CC1(C)O[C@H]2CC(=O)OC[C@@]23[C@H]1CC(=O)[C@@]1(C)C2=CC(=O)O[C@H](c4ccoc4)[C@]2(C)CC[C@@H]13 [DESOXYLIMONIN]
solubility thermodynamic [10]: < 5 µg/mL | inhibition in vivo at 70 mg/kg (Mus musculus [4]): 24.6% | Ear swelling extent (Mus musculus [7]): 111.7% | inhibition in vivo at 100 mg/kg (Mus musculus [8]): 15.9% | Activity (Mus musculus [11]): inactive

CC(=O)Oc1ccccc1C(=O)O [ASPIRIN]
inhibition in vivo at 200 mg/kg (Mus musculus [12]): 71.8%

CC1(C)O[C@H]2CC(=O)OC[C@]23[C@H]2CC[C@]4(C)C(=CC(=O)O[C@H]4c4ccoc4)[C@]2(C)/C(=N\OCCN2CCOCC2)C[C@@H]13.Cl
pKa [1]: 6.84 | logD [2]: 2.52 | solubility [3]: 2100 µg/mL | inhibition in vivo at 70 mg/kg (Mus musculus [4]): 50% | Activity (Mus musculus [9]): Active | Ear swelling extent (Mus musculus [7]): 96.1% | inhibition in vivo at 100 mg/kg (Mus musculus [8]): 27.6%

CC1(C)O[C@H]2CC(=O)OC[C@]23[C@H]2CC[C@@]4(C)[C@H](c5ccoc5)OC(=O)[C@H]5O[C@]54[C@]2(C)C(=O)C[C@@H]13 [LIMONIN]
solubility thermodynamic [10]: < 5 µg/mL | inhibition in vivo at 70 mg/kg (Mus musculus [4]): 45.9% | Ear swelling extent (Mus musculus [7]): 89.3% | inhibition in vivo at 100 mg/kg (Mus musculus [8]): 32.7%

CN(C)CCCO/N=C1/C[C@H]2C(C)(C)O[C@H]3CC(=O)OC[C@]32[C@H]2CC[C@@]3(C)[C@H](c4ccoc4)OC(=O)[C@H]4O[C@]43[C@]12C.Cl
pKa [1]: 9.28 | logD [2]: 0.37 | solubility [3]: 9600 µg/mL | inhibition in vivo at 70 mg/kg (Mus musculus [4]): 64.1% | Activity (Mus musculus [5]): Active | Ear swelling extent (Mus musculus [7]): 71.6% | inhibition in vivo at 100 mg/kg (Mus musculus [8]): 46.1%

COc1ccc2cc([C@H](C)C(=O)O)ccc2c1 [NAPROXEN]
inhibition in vivo at 150 mg/kg (Mus musculus [13]): 36.6%

CC1(C)O[C@H]2CC(=O)OC[C@]23[C@H]2CC[C@@]4(C)[C@H](c5ccoc5)OC(=O)[C@H]5O[C@]54[C@]2(C)/C(=N\OCCN2CCCCC2)C[C@@H]13.Cl
pKa [1]: 8.87 | logD [2]: 0.44 | solubility [3]: 25300 µg/mL | inhibition in vivo at 70 mg/kg (Mus musculus [4]): 70.5% | Activity (Mus musculus [5]): Active | Activity (Mus musculus [9]): Active | Ear swelling extent (Mus musculus [7]): 60.1% | inhibition in vivo at 100 mg/kg (Mus musculus [8]): 54.8%

CCN(CC)CCO/N=C1/C[C@H]2C(C)(C)O[C@H]3CC(=O)OC[C@]32[C@H]2CC[C@]3(C)C(=CC(=O)O[C@H]3c3ccoc3)[C@]12C.Cl
pKa [1]: 9.49 | logD [2]: 0.57 | solubility [3]: 1900 µg/mL | inhibition in vivo at 70 mg/kg (Mus musculus [4]): 33.2% | Activity (Mus musculus [9]): Active | Ear swelling extent (Mus musculus [7]): 108.2% | inhibition in vivo at 100 mg/kg (Mus musculus [8]): 18.4%
